Values after ≈ are worked out from the molar mass of the structure shown.
How the values were obtained:
Candida albicans [1] = assay: Antifungal activity against Candida albicans ATCC 10231 after 24 hrs by two fold serial dilution method; assay type: functional; conditions: ATCC 10231, 24 h
Method in brief: (§1)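 Candida grown on Sabouraud dextrose agar at 35 °C for 24 h, adjusted to ~5×10^3 CFU/mL. Two-fold dilutions from 100 to 0.78 μg/mL in Sabouraud dextrose broth, incubated at 35 °C for 24 h. MIC is the lowest concentration inhibiting growth by eye and by OD600. CLSI-based with minor modifications.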

Candida albicans [2] = assay: Antifungal activity against drug resistant Candida albicans DF2672R after 24 hrs by two fold serial dilution method; assay type: functional; method in brief: as §1
[3] = Selectivity index, ratio of HC50 for New Zealand white rabbit RBC to MIC for Candida albicans ATCC 10231
Staphylococcus aureus [4] = assay: Antibacterial activity against Staphylococcus aureus DM4001R by two fold serial dilution method; assay type: functional
Method in brief: (§2)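 Broth microdilution (CLSI, minor modifications) in Sabouraud dextrose, Mueller−Hinton or RPMI 1640 broth; two-fold serial dilutions of compound from stock to final 100 to 0.78 μg/mL. MIC taken as lowest concentration giving no visible growth.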

Bacillus cereus = assay: Antibacterial activity against Bacillus cereus ATCC11778 by two fold serial dilution method; assay type: functional; method in brief: as §2
Klebsiella pneumoniae = assay: Antibacterial activity against Klebsiella pneumoniae DM4299 by two fold serial dilution method; assay type: functional; method in brief: as §2
Pseudomonas aeruginosa = assay: Antibacterial activity against Pseudomonas aeruginosa DM23155 by two fold serial dilution method; assay type: functional; method in brief: as §2
Candida albicans [5] = assay: Antifungal activity against Candida albicans DF1976R after 24 hrs by two fold serial dilution method; assay type: functional; method in brief: as §1
Candida albicans [6] = assay: Antifungal activity against Candida albicans ATCC90028 after 24 hrs by two fold serial dilution method; assay type: functional; conditions: ATCC90028, 24 h; method in brief: as §1
Candida albicans [7] = assay: Antifungal activity against Candida albicans ATCC24433 after 24 hrs by two fold serial dilution method; assay type: functional; conditions: ATCC24433, 24 h; method in brief: as §1
Candida albicans [8] = assay: Antifungal activity against Candida albicans ATCC11651 after 24 hrs by two fold serial dilution method; assay type: functional; conditions: ATCC11651, 24 h; method in brief: as §1
Staphylococcus aureus [9] = assay: Antibacterial activity against methicillin resistant Staphylococcus aureus DM21455 by two fold serial dilution method; assay type: functional
Method in brief: (§3)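 Broth microdilution per CLSI guidelines with minor modifications, run in Mueller−Hinton broth; MIC is the lowest concentration giving no visible growth.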

Staphylococcus aureus [10] = assay: Antibacterial activity against methicillin resistant Staphylococcus aureus DM9808R by two fold serial dilution method; assay type: functional; method in brief: as §3
[11] = Dissociation constant, pKa of compound; assay type: physicochemical

Compound | MIC (Candida albicans [1]) [µg/mL] | MIC (Candida albicans [2]) [µg/mL] | Selectivity Index [3] | also measured
COc1c(OCC(O)CNCCNC(=N)N)cc2oc3cc(OCC(O)CNC(=N)N)c(CC=C(C)C)c(O)c3c(=O)c2c1CC=C(C)C (configuration not stated) | 6.25 (≈ 9.14 µM) | 6.25 (≈ 9.14 µM) | 8.6 | –
COc1c(OCC(=O)N[C@@H](CCCNC(=N)N)C(N)=O)cc2oc3cc(OCC(=O)N[C@@H](CCCNC(=N)N)C(N)=O)c(CC=C(C)C)c(O)c3c(=O)c2c1CC=C(C)C | 6.25 (≈ 7.47 µM) | 6.25 (≈ 7.47 µM) | 20.5 | –
CC[N+](C)(CC)CC(O)COc1cc2oc3cc(OCC(O)C[N+](C)(CC)CC)c(OC)c(CC=C(C)C)c3c(=O)c2c(O)c1CC=C(C)C.[I-].[I-] (configuration not stated) | 12.5 | 6.25 | 2.9 to 5.7 | –
CCCN(CCC)CC(O)COc1cc2oc3cc(OCC(O)CN(CCC)CCC)c(OC)c(CC=C(C)C)c3c(=O)c2c(O)c1CC=C(C)C (configuration not stated) | 3.13 (≈ 4.32 µM) | 3.13 (≈ 4.32 µM) | > 128 | MIC (Staphylococcus aureus [4]): 6.25 to 12.5 µg/mL (≈ 8.62 to 17.2 µM); MIC (Bacillus cereus): 6.25 to 12.5 µg/mL (≈ 8.62 to 17.2 µM); MIC (Klebsiella pneumoniae): > 50 µg/mL; MIC (Pseudomonas aeruginosa): > 50 µg/mL; MIC (Candida albicans [5]): 6.25 µg/mL (≈ 8.62 µM); MIC (Candida albicans [6]): 6.25 µg/mL (≈ 8.62 µM); MIC (Candida albicans [7]): 6.25 µg/mL (≈ 8.62 µM); MIC (Candida albicans [8]): 6.25 µg/mL (≈ 8.62 µM); MIC (Staphylococcus aureus [9]): 6.25 to 12.5 µg/mL (≈ 8.62 to 17.2 µM); MIC (Staphylococcus aureus [10]): 6.25 to 12.5 µg/mL (≈ 8.62 to 17.2 µM)
C[C@@H]1[C@H](O)[C@@H](C)/C=C/C=C/C=C/C=C/C=C/C=C/C=C/[C@H](O[C@@H]2O[C@H](C)[C@@H](O)[C@H](N)[C@@H]2O)C[C@@H]2O[C@](O)(C[C@@H](O)C[C@@H](O)[C@H](O)CC[C@@H](O)C[C@@H](O)CC(=O)O[C@H]1C)C[C@H](O)[C@H]2C(=O)O [AMPHOTERICIN B] | – | 0.2 (≈ 0.216 µM) | – | –
COc1c(OCC(O)CN2CCCCC2)cc2oc3cc(OCC(O)CN4CCCCC4)c(CC=C(C)C)c(O)c3c(=O)c2c1CC=C(C)C (configuration not stated) | 6.25 (≈ 9.02 µM) | 6.25 (≈ 9.02 µM) | 5.1 | pKa [11]: 11.2
COc1c(OCC(=O)N[C@@H](CCCNC(=N)N)C(=O)OC(C)(C)C)cc2oc3cc(OCC(=O)N[C@@H](CCCNC(=N)N)C(=O)OC(C)(C)C)c(CC=C(C)C)c(O)c3c(=O)c2c1CC=C(C)C | 12.5 (≈ 13.1 µM) | 6.25 (≈ 6.57 µM) | 6.3 to 12.6 | –
CC[C@@H]([C@H](C)O)n1ncn(-c2ccc(N3CCN(c4ccc(OC[C@@H]5CO[C@@](Cn6cncn6)(c6ccc(F)cc6F)C5)cc4)CC3)cc2)c1=O [POSACONAZOLE] | – | 12.5 (≈ 17.8 µM) | – | –
COc1c(OCC(O)CNC2CCCCCCC2)cc2oc3cc(OCC(O)CNC4CCCCCCC4)c(CC=C(C)C)c(O)c3c(=O)c2c1CC=C(C)C (configuration not stated) | 6.25 (≈ 8.04 µM) | 6.25 (≈ 8.04 µM) | 29.7 | –
COc1c(OCC(O)CN)cc2oc3cc(OCC(O)CN)c(CC=C(C)C)c(O)c3c(=O)c2c1CC=C(C)C (configuration not stated) | 6.25 (≈ 11.2 µM) | 6.25 (≈ 11.2 µM) | 7.9 | pKa [11]: 10.5
CCN(CC)CC(O)COc1cc2oc3cc(OCC(O)CN(CC)CC)c(OC)c(CC=C(C)C)c3c(=O)c2c(O)c1CC=C(C)C (configuration not stated) | 6.25 (≈ 9.34 µM) | 6.25 (≈ 9.34 µM) | 5.6 | MIC (Staphylococcus aureus [4]): 1.56 to 3.13 µg/mL (≈ 2.33 to 4.68 µM); MIC (Bacillus cereus): 1.56 to 3.13 µg/mL (≈ 2.33 to 4.68 µM); MIC (Klebsiella pneumoniae): 25 to 50 µg/mL (≈ 37.4 to 74.8 µM); MIC (Pseudomonas aeruginosa): 25 to 50 µg/mL (≈ 37.4 to 74.8 µM); MIC (Staphylococcus aureus [9]): 1.56 to 3.13 µg/mL (≈ 2.33 to 4.68 µM); MIC (Staphylococcus aureus [10]): 1.56 to 3.13 µg/mL (≈ 2.33 to 4.68 µM)
COc1c(OCC(O)CN(C)Cc2ccccc2)cc2oc3cc(OCC(O)CN(C)Cc4ccccc4)c(CC=C(C)C)c(O)c3c(=O)c2c1CC=C(C)C (configuration not stated) | 12.5 (≈ 16.3 µM) | 6.25 (≈ 8.17 µM) | > 32 | –
COC(=O)[C@H](CCCNC(=N)N)NC(=O)COc1cc2oc3cc(OCC(=O)N[C@@H](CCCNC(=N)N)C(=O)OC)c(OC)c(CC=C(C)C)c3c(=O)c2c(O)c1CC=C(C)C | 6.25 (≈ 7.21 µM) | 6.25 (≈ 7.21 µM) | 37.1 | –
COc1c(OCC(O)C[N+](C)(C)C)cc2oc3cc(OCC(O)C[N+](C)(C)C)c(CC=C(C)C)c(O)c3c(=O)c2c1CC=C(C)C.[I-].[I-] (configuration not stated) | 12.5 | 12.5 | 2.9 | –
COc1c(OCC(O)Cn2ccnc2)cc2oc3cc(OCC(O)Cn4ccnc4)c(CC=C(C)C)c(O)c3c(=O)c2c1CC=C(C)C (configuration not stated) | 12.5 (≈ 19 µM) | 12.5 (≈ 19 µM) | > 32 | –
COc1c(OCC(O)CN(C)C)cc2oc3cc(OCC(O)CN(C)C)c(CC=C(C)C)c(O)c3c(=O)c2c1CC=C(C)C (configuration not stated) | 6.25 (≈ 10.2 µM) | 6.25 (≈ 10.2 µM) | 4.8 | –
CCCCN(C)CC(O)COc1cc2oc3cc(OCC(O)CN(C)CCCC)c(OC)c(CC=C(C)C)c3c(=O)c2c(O)c1CC=C(C)C (configuration not stated) | 3.13 (≈ 4.49 µM) | 3.13 (≈ 4.49 µM) | 15.5 | MIC (Candida albicans [5]): 3.13 µg/mL (≈ 4.49 µM); MIC (Candida albicans [6]): 3.13 µg/mL (≈ 4.49 µM); MIC (Candida albicans [7]): 6.25 µg/mL (≈ 8.97 µM); MIC (Candida albicans [8]): 6.25 µg/mL (≈ 8.97 µM)
COc1c(O)cc2oc3cc(O)c(CC=C(C)C)c(O)c3c(=O)c2c1CC=C(C)C [MANGOSTIN] | > 50 | > 50 | < 0.2 | –
